{
  "source": "ChEMBL document CHEMBL1122364",
  "about": "“Preparation of 2-amino-4(3H)-oxopyrimido[5,4-b] [1,4]thiazines (5-thiapterins) and their evaluation as cofactors for phenylalanine hydroxylase” (J Med Chem, 1983)",
  "key": {"[1]": {"target": "T1, Phenylalanine-4-hydroxylase (Rattus norvegicus, UniProt P04176)", "T1 sequence (P04176 whole entry)": "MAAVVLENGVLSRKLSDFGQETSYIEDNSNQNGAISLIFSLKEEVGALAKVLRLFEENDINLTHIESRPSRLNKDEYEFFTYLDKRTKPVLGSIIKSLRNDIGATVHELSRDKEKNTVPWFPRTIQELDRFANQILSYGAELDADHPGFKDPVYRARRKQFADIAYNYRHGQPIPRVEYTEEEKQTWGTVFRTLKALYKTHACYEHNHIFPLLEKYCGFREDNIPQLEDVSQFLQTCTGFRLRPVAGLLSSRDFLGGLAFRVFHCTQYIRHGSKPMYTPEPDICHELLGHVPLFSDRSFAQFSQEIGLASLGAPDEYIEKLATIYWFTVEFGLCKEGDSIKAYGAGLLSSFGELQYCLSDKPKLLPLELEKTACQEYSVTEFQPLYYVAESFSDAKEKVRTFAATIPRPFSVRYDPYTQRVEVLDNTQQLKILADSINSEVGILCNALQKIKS", "experiment": "Tested for competitive binding inhibition against phenylalanine hydroxylase in rat liver", "method_in_brief": "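Initial rate of tyrosine formation followed at 25 °C as the rise in absorbance at 275 nm. The cofactor was 6-MePH₄ at 12.5–50 μM.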"}, "[2]": {"experiment": "Michaelis-Menten constant was determined for the compound"}},
  "data": [
    {"smiles": "CC1CNc2nc(N)nc(O)c2[S+]1[O-]", "note": "(stereo unspecified)", "values": [
      {"measurement": "Ki", "setting": "[1]", "value": 125, "unit": "µM"}
    ]},
    {"smiles": "Nc1nc(O)c2c(n1)NCC(c1ccccc1)[S+]2[O-]", "note": "(stereo unspecified)", "values": [
      {"measurement": "Ki", "setting": "[1]", "value": 7, "unit": "µM"}
    ]},
    {"smiles": "CC1CNc2nc(N)[nH]c(=O)c2N1", "note": "(stereo unspecified)", "values": [
      {"measurement": "Km", "setting": "[2]", "value": 40, "unit": "µM"}
    ]},
    {"smiles": "Nc1nc(O)c2c(n1)SCC(c1ccccc1)N2", "note": "(stereo unspecified)", "values": [
      {"measurement": "Ki", "setting": "[1]", "value": 500, "unit": "µM"}
    ]},
    {"smiles": "Nc1nc(O)c2c(n1)NCCS2", "values": [
      {"measurement": "Ki", "setting": "[1]", "value": 85, "unit": "µM"}
    ]},
    {"smiles": "Nc1nc(O)c2c(n1)NCCN2", "values": [
      {"measurement": "Km", "setting": "[2]", "value": 130, "unit": "µM"}
    ]},
    {"smiles": "Nc1nc(N)c(Sc2ccccc2)c(O)n1", "values": [
      {"measurement": "Ki", "setting": "[1]", "value": 4.7, "unit": "µM"}
    ]},
    {"smiles": "Nc1nc(O)c2c(n1)NCC[S+]2[O-]", "note": "(stereo unspecified)", "values": [
      {"measurement": "Ki", "setting": "[1]", "value": 400, "unit": "µM"}
    ]},
    {"smiles": "Nc1nc2c(c(=O)[nH]1)SC(c1ccccc1)CN2", "note": "(stereo unspecified)", "values": [
      {"measurement": "Ki", "setting": "[1]", "value": 0.2, "unit": "µM"}
    ]},
    {"smiles": "Nc1nc(O)c2c(n1)NCC(c1ccccc1)N2", "note": "(stereo unspecified)", "values": [
      {"measurement": "Km", "setting": "[2]", "value": 3, "unit": "µM"}
    ]},
    {"smiles": "CC1CNc2nc(N)[nH]c(=O)c2S1", "note": "(stereo unspecified)", "values": [
      {"measurement": "Ki", "setting": "[1]", "value": 36, "unit": "µM"}
    ]}
  ]
}
